Test [1] deals with Estrogen receptor beta (Homo sapiens) (UniProt Q92731). As to the kind of experiment: Relative binding affinity towards estrogen receptor 2 determined by a competitive radiometric binding assay using 10 nM [3H]estradiol as the radioligand. The essentials:
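Competitive radiometric binding with purified human ERβ and 10 nM [3H]estradiol tracer. Hydroxylapatite captured the bound complex. Incubation was at 0 °C for 18–24 h. Competitors were dissolved in 1:1 DMF:TEA. RBA is relative to estradiol (100%). Duplicate independent experiments were run, with CV <0.3.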

Test [2] concerns the target T1, Estrogen receptor (Homo sapiens) (UniProt P03372).
T1 sequence (whole entry): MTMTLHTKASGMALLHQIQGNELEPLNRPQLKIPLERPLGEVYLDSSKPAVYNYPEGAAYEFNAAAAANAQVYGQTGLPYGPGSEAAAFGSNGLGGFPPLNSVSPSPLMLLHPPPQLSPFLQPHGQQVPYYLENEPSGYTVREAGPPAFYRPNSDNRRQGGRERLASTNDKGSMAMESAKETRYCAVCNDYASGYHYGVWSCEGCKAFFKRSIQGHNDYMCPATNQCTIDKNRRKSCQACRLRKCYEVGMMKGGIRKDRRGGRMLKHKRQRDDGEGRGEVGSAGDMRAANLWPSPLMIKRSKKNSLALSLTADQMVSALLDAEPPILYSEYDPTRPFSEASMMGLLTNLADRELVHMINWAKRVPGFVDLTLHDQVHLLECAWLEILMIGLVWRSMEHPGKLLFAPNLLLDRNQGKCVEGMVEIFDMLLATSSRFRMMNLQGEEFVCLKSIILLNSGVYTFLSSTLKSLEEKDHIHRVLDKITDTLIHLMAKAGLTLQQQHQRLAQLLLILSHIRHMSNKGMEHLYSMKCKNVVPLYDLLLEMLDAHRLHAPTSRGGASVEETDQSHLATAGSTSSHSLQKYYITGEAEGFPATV
The experiment in a line: Relative binding affinity (RBA) for ER alpha (Estrogen receptor alpha) determined by a competitive radiometric binding assay using 10 nM [3H]estradiol as the radioligand. The essentials:
(§1)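 Competitive radiometric binding with purified human ERα and 10 nM [3H]estradiol tracer. Bound receptor–ligand complex was adsorbed on hydroxylapatite. Incubation was at 0 °C for 18–24 h. Unlabeled competitors were dissolved in 1:1 DMF:TEA. RBA is expressed relative to estradiol (100%). Duplicate separate experiments were run, with CV <0.3.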

For test [3], the system named is Estrogen receptor (Ovis aries). The experiment in a line: Relative binding affinity (RBA) for ER alpha using lamb uterine cytosol determined by a competitive radiometric binding assay using 10 nM [3H]estradiol as the radioligand. Conditions: Uterus.
In test [4] the target is T1, Estrogen receptor (Homo sapiens). The experiment in a line: Relative binding affinity for Estrogen receptor alpha compared 10 nM [3H]estradiol. The essentials:
as §1

Experimental findings from ChEMBL document CHEMBL1134677, “Synthesis and biological evaluation of a novel series of furans: ligands selective for estrogen receptor alpha” (J Med Chem, 2001) are described below.

Each structure is given as a SMILES string.

Sequence of Estrogen receptor beta (Homo sapiens) (Q92731 whole entry): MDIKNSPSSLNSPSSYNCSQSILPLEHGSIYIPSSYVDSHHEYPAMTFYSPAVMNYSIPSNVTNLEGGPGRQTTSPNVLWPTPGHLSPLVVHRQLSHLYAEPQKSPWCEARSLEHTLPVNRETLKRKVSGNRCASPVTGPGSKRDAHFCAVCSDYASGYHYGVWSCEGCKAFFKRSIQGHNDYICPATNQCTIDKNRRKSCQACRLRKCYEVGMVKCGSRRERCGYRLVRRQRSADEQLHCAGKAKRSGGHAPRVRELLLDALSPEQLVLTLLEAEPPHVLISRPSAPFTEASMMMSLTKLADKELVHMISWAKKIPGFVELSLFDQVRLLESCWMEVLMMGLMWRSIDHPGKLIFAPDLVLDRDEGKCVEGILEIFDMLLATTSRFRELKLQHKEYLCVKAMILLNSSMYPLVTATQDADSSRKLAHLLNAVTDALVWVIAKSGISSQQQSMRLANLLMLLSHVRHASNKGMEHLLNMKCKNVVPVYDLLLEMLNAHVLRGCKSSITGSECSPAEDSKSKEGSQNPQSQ

Consider `CCc1c(-c2ccc(O)cc2)oc(-c2ccccc2)c1-c1ccc(O)cc1`, for which the values for the relative binding affinity (RBA) in test [1], in test [2] and in test [3] were 7.1, 82 and 4.6, respectively.
In the case of `Oc1ccc(-c2cc(-c3ccccc3)c(-c3ccc(O)cc3)s2)cc1`, the relative binding affinity (RBA) in test [3] is 0.03.
Turning to `CCc1c(-c2ccc(O)cc2)oc(-c2ccccc2)c1-c1ccccc1`, the relative binding affinity (RBA) came to 3.4 in test [1], 10.8 in test [2] and 0.44 in test [3].
Take `Oc1ccc(-c2oc(-c3ccc(O)cc3)c(-c3ccc(O)cc3)c2-c2ccc(O)cc2)cc1`: the relative binding affinity (RBA) is 0.25 in test [1], 8.7 in test [2] and 0.84 in test [3].
Regarding `CCc1c(-c2ccccc2)oc(-c2ccccc2)c1-c1ccc(O)cc1`, the relative binding affinity (RBA) in test [1] stood at 0.07; in test [2], 0.15; in test [3], 0.02.
Regarding `Oc1ccc(-c2cc(-c3ccccc3)c(-c3ccc(O)cc3)o2)cc1`, in test [3], the relative binding affinity (RBA) stood at 0.13.
In the case of `Cc1c(-c2ccc(O)cc2)oc(-c2ccc(O)cc2)c1-c1ccc(O)cc1`, the relative binding affinity (RBA) in test [1] came out at 0.62; in test [2] it was 40; in test [3] it was 2.9.
With `CC(C)Cc1c(-c2ccc(O)cc2)nn(-c2ccc(O)cc2)c1-c1ccc(O)cc1`, the relative binding affinity (RBA) in test [1] came out at 0.89; in test [4], 75.
On to `CCc1c(-c2ccc(O)cc2)cc(-c2ccccc2)n1-c1ccc(O)cc1`, for which the relative binding affinity (RBA) in test [3] came out at 0.5.
`CCCc1c(-c2ccc(O)cc2)nn(-c2ccc(O)cc2)c1-c1ccc(O)cc1` gave a relative binding affinity (RBA) in test [4] of 49.
Turning to `CCc1c(-c2ccc(O)cc2)oc(-c2ccc(O)cc2)c1-c1ccc(O)cc1`, the relative binding affinity (RBA) in test [2] turned out to be 140; in test [3], 6.5.
For `CCc1c(-c2ccc(O)cc2)oc(-c2ccc(O)cc2)c1-c1ccccc1`, the relative binding affinity (RBA) in test [1] is 3; in test [2], 16.5; in test [3], 0.7.
Turning to `CCCc1c(-c2ccc(O)cc2)oc(-c2ccc(O)cc2)c1-c1ccc(O)cc1`, the values for the relative binding affinity (RBA) in test [1], in test [2] and in test [3] were 1.8, 100 and 3.6, respectively.
On to `CCc1c(-c2ccccc2)oc(-c2ccc(O)cc2)c1-c1ccc(O)cc1`, for which the relative binding affinity (RBA) in test [1] came to 4.5; in test [2], 14.8; in test [3], 0.45.
In the case of `CCCCc1c(-c2ccc(O)cc2)oc(-c2ccc(O)cc2)c1-c1ccc(O)cc1`, the relative binding affinity (RBA) turned out to be 3.9 in test [1], 21 in test [2] and 1.3 in test [3].
Consider `CCc1c(-c2ccccc2)oc(-c2ccc(O)cc2)c1-c1ccccc1`, for which the relative binding affinity (RBA) in test [1] is 2; in test [2], 6.8; in test [3], 0.1.
As to `Oc1ccc(-c2cc(-c3ccc(O)cc3)c(-c3ccccc3)o2)cc1`, in test [3], the relative binding affinity (RBA) is 0.04.
`CCCc1c(-c2ccc(O)cc2)oc(-c2ccccc2)c1-c1ccc(O)cc1`: the relative binding affinity (RBA) in test [1] stood at 15; in test [2] it was 140; in test [3], 3.6.
`Oc1ccc(-c2cc(-c3ccc(O)cc3)c(-c3ccccc3)s2)cc1` returned a relative binding affinity (RBA) in test [3] of 0.04.
